Experimental data published in ChEMBL document CHEMBL1138954, “Cyclobutane derivatives as potent NK1 selective antagonists” (Bioorg Med Chem Lett, 2006).

Columns and labels:
[1] = molecular target: Substance-P receptor (Homo sapiens, UniProt P25103); assay: Displacement of [3H]Sar-Met substance P from human recombinant NK1 receptor expressed in CHO cells; format: cell-based
In short: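 Membranes from CHO cells expressing recombinant human NK1 receptor. Radioligand was [³H]-Sar-Met substance P at about its experimentally derived Kd. Ki was calculated with the Cheng–Prusoff equation. Values are the mean of two or three independent determinations.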

[2] = tested on: Meriones unguiculatus; assay: Inhibition of GR-73632-induced foot tapping in Mongolian gerbil at 1 mg/kg, po after 4 hrs; format: functional
In short: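 Female Mongolian gerbils were dosed orally in 0.4% methylcellulose/distilled water before icv injection of GR73632 (3 pmol in 5 μl). After recovery from anaesthesia, animals were placed in clear boxes for 5 min. Duration of rhythmic hind-foot tapping was timed and expressed as percent decrease (% inhibition).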

[3] = molecular target: T1, Substance-K receptor (Homo sapiens) (UniProt P21452); assay: Inhibition of [3H]neurokinin A binding to human recombinant NK2 receptor in CHO cells at 3 uM; format: cell-based
T1 sequence (whole entry): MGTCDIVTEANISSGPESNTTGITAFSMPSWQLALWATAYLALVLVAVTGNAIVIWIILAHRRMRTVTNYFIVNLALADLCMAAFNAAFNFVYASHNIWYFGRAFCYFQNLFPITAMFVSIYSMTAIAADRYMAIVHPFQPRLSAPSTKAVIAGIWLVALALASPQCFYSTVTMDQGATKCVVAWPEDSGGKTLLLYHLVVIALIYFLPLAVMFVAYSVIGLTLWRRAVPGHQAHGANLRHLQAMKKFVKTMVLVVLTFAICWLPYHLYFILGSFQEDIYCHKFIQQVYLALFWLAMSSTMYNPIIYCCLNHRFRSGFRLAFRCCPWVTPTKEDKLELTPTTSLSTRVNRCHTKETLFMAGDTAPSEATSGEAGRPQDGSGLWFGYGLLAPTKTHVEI
In short: (§1)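 Competition binding used membranes of CHO cells carrying recombinant human NK2 receptor. [³H]neurokinin A was the ligand, at a concentration near its experimentally derived Kd. Data are the average of two or three independent determinations.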

[4] = molecular target: T2, Neuromedin-K receptor (Homo sapiens, UniProt P29371); assay: Displacement of [3H]neurokinin B from human recombinant NK3 receptor in CHO cells; format: cell-based; details: in the assay text read “[125I]neurokinin B” for “[3H]neurokinin B”
T2 sequence (P29371 whole entry): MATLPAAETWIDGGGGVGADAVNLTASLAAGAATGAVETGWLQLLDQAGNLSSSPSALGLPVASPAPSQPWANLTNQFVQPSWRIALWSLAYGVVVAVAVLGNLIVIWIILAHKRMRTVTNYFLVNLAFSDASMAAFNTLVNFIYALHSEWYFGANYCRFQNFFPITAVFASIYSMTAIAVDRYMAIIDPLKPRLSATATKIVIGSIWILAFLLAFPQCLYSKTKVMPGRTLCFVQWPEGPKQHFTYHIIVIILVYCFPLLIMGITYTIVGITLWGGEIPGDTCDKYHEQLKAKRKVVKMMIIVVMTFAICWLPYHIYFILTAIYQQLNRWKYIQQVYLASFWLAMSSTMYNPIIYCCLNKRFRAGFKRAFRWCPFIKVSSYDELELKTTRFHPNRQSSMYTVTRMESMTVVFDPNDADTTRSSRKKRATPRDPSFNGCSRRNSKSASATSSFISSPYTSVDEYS
In short: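 Membrane preparations came from CHO cells expressing recombinant human NK3 receptor. Labelled neurokinin B ligand was used near its experimentally derived Kd. Ki was obtained by the Cheng–Prusoff equation. Values are the average of two or three independent determinations.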

[5] = molecular target: T1, Substance-K receptor (Homo sapiens); assay: Inhibition of [3H]neurokinin A binding to human recombinant NK2 receptor in CHO cells at 0.3 uM; format: cell-based; in short: as §1
[6] = molecular target: T2, Neuromedin-K receptor; assay: Displacement of [125I]neurokinin B from human recombinant NK3 receptor in CHO cells

Substance-P receptor, sequence (P25103 whole entry): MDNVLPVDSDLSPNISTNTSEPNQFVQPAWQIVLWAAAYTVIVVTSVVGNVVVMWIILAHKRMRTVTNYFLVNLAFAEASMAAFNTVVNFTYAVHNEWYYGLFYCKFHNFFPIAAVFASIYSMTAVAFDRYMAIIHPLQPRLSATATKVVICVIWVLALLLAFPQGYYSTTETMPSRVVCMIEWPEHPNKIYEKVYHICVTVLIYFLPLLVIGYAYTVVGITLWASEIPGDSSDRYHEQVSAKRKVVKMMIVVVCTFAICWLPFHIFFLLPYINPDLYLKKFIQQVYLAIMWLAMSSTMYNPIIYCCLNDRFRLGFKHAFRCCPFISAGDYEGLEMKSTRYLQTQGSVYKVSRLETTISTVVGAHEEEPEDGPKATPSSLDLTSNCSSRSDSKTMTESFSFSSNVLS

Row | Compound | Ki [1] [nM] | inhibition in vivo at 1 mg/kg [2] [%] | inhibition [3] [%] | Ki [4] [nM] | inhibition [5] [%] | Ki [6] [nM]
1 | C[C@@H](OCC1(c2ccccc2)CC(N)C1)c1cc(C(F)(F)F)cc(C(F)(F)F)c1 (stereo partly drawn) | 0.02 | 21 | 25 | 4050 | – | –
2 | C[C@@H](OCC1(c2ccccc2)CC(NCc2ccccc2)C1)c1cc(C(F)(F)F)cc(C(F)(F)F)c1 (stereo partly drawn) | 0.3 | 25 | – | – | – | –
3 | C[C@@H](OC[C@]1(c2ccccc2)C[C@H](N2CCCC2=O)C1)c1cc(C(F)(F)F)cc(C(F)(F)F)c1 | 0.3 | 3 | – | – | – | –
4 | C[C@@H](OC[C@]1(c2ccccc2)C[C@](N)(C(=O)N(C)C)C1)c1cc(C(F)(F)F)cc(C(F)(F)F)c1 | 3.3 | 79 | – | – | – | –
5 | C[C@@H](OC[C@]1(c2ccccc2)C[C@](N)(C(=O)N2CCCC2)C1)c1cc(C(F)(F)F)cc(C(F)(F)F)c1 | 1.3 | 13 | – | – | – | –
6 | CNC(=O)[C@]1(N)C[C@@](CO[C@H](C)c2cc(C(F)(F)F)cc(C(F)(F)F)c2)(c2ccccc2)C1 | 1 | 98 | – | 2000 | 1.2 | –
7 | CC(=O)N[C@H]1C[C@](CO[C@H](C)c2cc(C(F)(F)F)cc(C(F)(F)F)c2)(c2ccccc2)C1 | 0.4 | 25 | 23 | – | – | 2130
8 | CNC(=O)[C@]1(N)C[C@](CO[C@H](C)c2cc(C(F)(F)F)cc(C(F)(F)F)c2)(c2ccccc2)C1 | 0.5 | 58 | – | – | – | –
9 | C[C@@H](OC[C@]1(c2ccccc2)C[C@@](N)(C(N)=O)C1)c1cc(C(F)(F)F)cc(C(F)(F)F)c1 | 0.43 | 30 | – | – | – | –
10 | C[C@@H](OCC1(c2ccccc2)CC(NCc2n[nH]c(O)n2)C1)c1cc(C(F)(F)F)cc(C(F)(F)F)c1 (stereo partly drawn) | 0.5 | 22 | – | – | – | –
11 | C[C@@H](OC[C@]1(c2ccccc2)C[C@](N)(C(=O)N2CCCCC2)C1)c1cc(C(F)(F)F)cc(C(F)(F)F)c1 | 1.3 | 15 | – | – | – | –
12 | C[C@@H](OC[C@]1(c2ccccc2)C[C@@H](N2CCCC2=O)C1)c1cc(C(F)(F)F)cc(C(F)(F)F)c1 (mixture of isomers) | 0.4 | 41 | – | – | – | –
13 | C[C@@H](OC[C@]1(c2ccccc2)C[C@](N)(C(N)=O)C1)c1cc(C(F)(F)F)cc(C(F)(F)F)c1 | 1 | 81 | – | – | – | –
14 | CC(=O)N[C@H]1C[C@@](CO[C@H](C)c2cc(C(F)(F)F)cc(C(F)(F)F)c2)(c2ccccc2)C1 | 0.1 | 23 | 26 | – | – | 631
15 | C[C@@H](OCC1(c2ccccc2)CC(=O)C1)c1cc(C(F)(F)F)cc(C(F)(F)F)c1 | 2.4 | 11 | – | – | – | –
